Data set [1] has as its system P493B lymphoma cells. The experiment in a line: Human tumor cell-to-plasma partitioning, P493B cells in human plasma. It counts as cell-based. The settings on record: human plasma with P493B cells, 0.25-2 h (Figure 3A). An outline of the steps: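 P493B lymphoma cells were grown in RPMI 1640 with L-glutamine, 10% FBS and 1% antibiotic/antimycotic at 37 °C and 5% CO2. Pelleted cells were resuspended in human plasma at 10 million cells/mL and preincubated 5 min at 37 °C. Test compound was incubated at 37 °C for 1 h, or for 0.25, 0.5, 1 and 2 h. Plasma and washed pellets were analysed for intact prodrug and DON by LC–MS/MS, with DON dabsyl-derivatised.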

Data set [2] can be described thus: In vitro plasma stability, swine plasma. As to conditions: prodrug 20 μm, 37 °C. It counts as in vitro ADME.
Data set [3] is described as follows: Metabolic stability in swine liver homogenate. It is filed as in vitro ADME. The settings on record: 20 μm, 37 °C, 1 h (Figure 1A).
Data set [4] in a line: Negative control incubation without enzymes. It is filed as physicochemical. The settings on record: no enzyme, pH 6 buffer, 37 °C, 3 h.
Data set [5] is described as follows: In vitro plasma stability, human plasma. As to conditions: prodrug 20 μm, 37 °C. It counts as in vitro ADME.
Data set [6] in a line: In vitro plasma stability, mouse plasma. It is filed as in vitro ADME. As to conditions: prodrug 20 μm, 37 °C.
Data set [7] is described as follows: Pharmacokinetics in EL4 tumor-bearing CES1-/- mice. It counts as in vivo, C57BL/6 CES1−/− mice. An outline of the steps: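 EL4 cells (1 × 10^6 in PBS) were implanted SC in the flank of male and female C57BL/6 CES1−/− mice (6–8 weeks). At about 400 mm3 tumour volume, a single 3.2 mg/kg SC dose was given in ethanol/Tween 80/saline (5:10:85). Plasma, jejunum and tumour were sampled at set times, n = 3 per time point. Analysis was LC–MS/MS with noncompartmental parameters, mean ± SEM.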

A short description of data set [8]: Metabolic stability in swine intestinal. As to conditions: swine intestinal (jejunum) homogenate, 20 μm, 37 °C, 1 h (Figure 1B). It is filed as in vitro ADME.

Take `CC(=O)NCCCC[C@H](NC(=O)C12CC3CC(CC(C3)C1)C2)C(=O)N[C@@H](CCC(=O)C=[N+]=[N-])C(=O)OC(C)C` [Compound 6, isopropyl 2-(6-acetamido-2-(adamantane-1-carboxamido)hexanamido)-6-diazo-5-oxohexanoate]: in data set [1], the “stability of intact prodrug in human plasma, time course” value is recorded as “stable over the 2 h incubation period”. The “Plasma Stability (%Remaining at 1 h) Swine” value in data set [2] is reported as “complete stability”. The “% remaining at 1 h in swine liver homogenate” value in data set [3] was found to be 100%. In data set [4], the “chemical stability in negative control without enzymes” value is recorded as “chemically stable”. In addition, the “Plasma Stability (%Remaining at 1 h) Human” value in data set [5] is “complete stability”. Besides, the “Plasma Stability (%Remaining at 1 h) Mouse” value in data set [6] is on record as “instability”. Also, the “intact prodrug measured in tumor” value in data set [7] (EL4 tumor, SC 3.2 mg/kg) is listed as “minimal”. For the same compound, the “DON AUC in tumor after dosing of 6” value in data set [7] (EL4 tumor, SC 3.2 mg/kg (1 mg/kg DON equivalent), AUC0–t) was 5.1 nmol·h/g. Besides, the “DON AUC in jejunum (GI tissues) after dosing of 6” value in data set [7] (jejunum, SC 3.2 mg/kg (1 mg/kg DON equivalent), AUC0–t) came out at 0.45 nmol·h/g. The “intact prodrug levels in jejunum” value in data set [7] (jejunum, SC 3.2 mg/kg, below the limit of quantification) was < 0.001 nmol/mL.
`CC(=O)NCCCC[C@H](NC(=O)[C@@H](N)Cc1c[nH]c2ccccc12)C(=O)N[C@@H](CCC(=O)C=[N+]=[N-])C(=O)OC(C)C` [Compound 9, Isopropyl 2-(6-Acetamido-2-(2-amino-3-(1H-indol-3-yl)-propanamido)hexanamido)-6-diazo-5-oxohexanoate]: in data set [2], the “Plasma Stability (%Remaining at 1 h) Swine” value is given as “unstable”. For the same compound, in data set [8], the “% remaining at 1 h in swine intestinal homogenate” value is “instability”. Moreover, in data set [5], the “Plasma Stability (%Remaining at 1 h) Human” value is listed as “unstable”.
Regarding `CC(=O)NCCCC[C@H](NC(=O)OCC1c2ccccc2-c2ccccc21)C(=O)N[C@@H](CCC(=O)C=[N+]=[N-])C(=O)OC(C)C` [Compound 3, Isopropyl 2-(2-((((9H-Fluoren-9-yl)methoxy)carbonyl)-amino)-6-acetamidohexanamido)-6-diazo-5-oxohexanoate], in data set [8], the “% remaining at 1 h in swine intestinal homogenate” value is listed as “instability”.
Still for that read-out and setting: the result for `CCCCCCCCCCCCCCCC(=O)N[C@@H](CCCCNC(C)=O)C(=O)N[C@@H](CCC(=O)C=[N+]=[N-])C(=O)OC(C)C` [Compound 4, Isopropyl 2-(6-Acetamido-2-palmitamidohexanamido)-6-diazo-5-oxohexanoate] reads “unstable”.
As for `CC(=O)NCCCC[C@H](NC(=O)[C@@H]1Cc2ccccc2CN1)C(=O)N[C@@H](CCC(=O)C=[N+]=[N-])C(=O)OC(C)C` [Compound 12, Isopropyl 2-(6-Acetamido-2-(1,2,3,4-tetrahydroisoquinoline-3-carboxamido)hexanamido)-6-diazo-5-oxohexanoate], the “% remaining at 1 h in swine intestinal homogenate” value in data set [8] is listed as “instability”.
Turning to `CC(=O)NCCCC[C@H](NC(=O)[C@H](Cc1c[nH]c2ccccc12)NC(=O)C(C)(C)C)C(=O)N[C@@H](CCC(=O)C=[N+]=[N-])C(=O)OC(C)C` [Compound 11, Isopropyl 2-(2-(3-(1H-Indol-3-yl)-2-pivalamidopropanamido)-6-acetamidohexanamido)-6-diazo-5-oxohexanoate], the “% remaining at 1 h in swine intestinal homogenate” value in data set [8] was “instability”.

(Values after article PMC8025739 (Journal of medicinal chemistry, 2019).)
